Assay outcomes deposited in PubChem by Sanford-Burnham Center for Chemical Genomics.
The list is not random: actives were taken first. Their share in the collection is about 2.3%.
SUMO1 PPI mod: SUMO1-SIM interaction modulation. AID 602429. SUMO1 binding to a labelled peptide, TR-FRET, 1 h. 360,000 compounds, 0.33% hits. P63165. inhibition, % at 20 µM; in the data active means inhibition above about 37%
STEP inh: inhibitors of human striatal-enriched phosphatase STEP. 360,000 compounds, 0.25% hits. inhibition, % at 20 µM. P54829. recombinant STEP, OMFP fluorogenic substrate, fluorescence. AID 588621;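 active means inhibition at 20 µM, scaled per plate between control wells, above about 37%, limit read from the data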
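Test system: STEP tyrosine phosphatase / Reagent: OMFP at 25 µM / Doses: 20 µM, 1% DMSO / Read-out: percent inhibition scaled to no-enzyme and uninhibited-enzyme controls, plate-pattern corrected / Detection: FITC-channel fluorescence of OMFP product / Medium: Bis-Tris buffer pH 6.0, 2.5 mM DTT, 0.005% Tween 20 / Schedule: 20 min at room temperature, dark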
Scp-1 inhibitor: inhibitors of human Scp-1 phosphatase; Q9GZU7; Recombinant Scp1, phosphopeptide, malachite green phosphate absorbance; inhibition, % at 20 µM; 340,000 compounds, 0.88% hits; AID 493091;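 active means inhibition above about 50% at 20 µM, limit read from the data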
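Test system: SCP-1 phosphatase catalytic domain, residues 76-261 | Compound dosing: One concentration, 20 µM, with 1.0% DMSO | Schedule: 45 min room-temperature reaction, 5 min colour, 30 min stabiliser | Detection: Absorbance at 630 nm | Read-out basis: % inhibition of SCP-1 phosphate liberation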
DNMT1 inh: DNMT1 (human) enzyme inhibition | P26358 | DNMT1 molecular beacon, Hinp1I cleavage, fluorescence | inhibition (reported as % activation of signal), % at 10 µM | 360,000 compounds, 0.83% hits; in the data active means inhibition above about 50%
LMPTP inh: LMPTP (human) inhibition | P24666 | 360,000 compounds, 0.22% hits | AID 651560 | recombinant LMPTP-A, OMFP fluorogenic substrate, fluorescence intensity | inhibition, % at 20 µM;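 active means compounds that cut the enzyme signal by at least half of the control window in the single-dose screen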
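Test system – LMPTP-A phosphatase enzyme · Quantity – 0.625 nM LMPTP-A final · Reagent – OMFP substrate, 400 µM final · Dosing – one test concentration per compound, 20 µM, with 3% DMSO overall · Timing – 50 min enzyme reaction at room temperature, protected from light · Detection – fluorescence intensity · Controls – substrate-only low control, DMSO enzyme-plus-substrate high control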
Rpn11 block: blocks the human proteasome subunit Rpn11. 360,000 compounds, 0.59% hits. O00487. human 26S proteasome, Ub4-pepOG fluorescence polarization; 20S core pre-blocked with epoxomicin. inhibition, % at 20 µM;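 active means inhibition at 20 µM, scaled to each plate's controls, above about 33%, limit read from the data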
Scp1 confirm: confirmation of human Scp-1 phosphatase inhibitors; shares compounds with Scp-1 inhibitor; recombinant SCP-1 catalytic domain, phosphate release, malachite green absorbance; inhibition, % at 20 µM; 2,500 compounds, 61% hits; AID 540281
Scp-1 MG ctr: colorimetric interference in Scp-1 counter-screen; shares compounds with Scp-1 inhibitor; Colorimetric interference counterscreen, malachite green absorbance 630 nm; apparent inhibition (interference), % at 20 µM; 2,500 tested, under 10 active;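 further: compounds added after enzyme reaction finished so only phosphate colour detection is probed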
Scp-1 Tm shift: binds human Scp-1, shifting its melting temperature; 1,500 compounds, 25% hits; Recombinant SCP1, Sypro Orange thermal shift Tm; shares compounds with Scp-1 inhibitor; thermal shift relative to vanadate control, % at 40 µM;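 active means substances whose mean melting-temperature shift, as a percentage of the reference inhibitor's shift, reaches about 5.3%, limit read from the data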
Numbers stand for hits; - = inactive; . = no result shown.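 How the source made its calls, unless noted: active means inhibition of at least 30% at 20 µM; inactive means the rest.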

SMILES	SUMO1 PPI mod	STEP inh	Scp-1 inhibitor	DNMT1 inh	LMPTP inh	Rpn11 block	Scp1 confirm	Scp-1 MG ctr	others
COc1ccc(S(=O)(=O)CCC(=O)Nc2c(C)n(C)n(-c3ccccc3)c2=O)cc1	-	-	55	-	-	-	-	-
O=C(Nc1ccc(S(=O)(=O)Nc2ncccn2)cc1)c1ccc2ncsc2c1	-	-	-	-	-	-	.	.
Cc1nn(CC(=O)NC(=O)c2ccccc2)c(C)c1[N+](=O)[O-]	-	-	-	-	-	-	.	.
CCCc1cc(SCC(=O)Nc2c(C)n(C)n(-c3ccccc3)c2=O)n2c(nc3ccccc32)c1C#N	.	.	97.7	.	.	.	84.4	-	Scp-1 Tm shift=-
Cc1ccccc1NC(=O)CN1C(=O)S/C(=C\c2ccc(-c3cc(C(=O)O)ccc3C)o2)C1=O	-	-	97.8	-	-	-	68.9	-	Scp-1 Tm shift=-
COc1cc(OC)c(C2C(C#N)=C(N)OC3=C2C(=O)CC(C)(C)C3)cc1OC (configuration not stated)	-	-	-	-	-	-	.	.
O=[N+]([O-])c1ccc(/C=N/Nc2nc(N3CCCCC3)nc(N3CCCCC3)n2)cc1	-	-	-	-	-	-	.	.
Cc1ccc(C)c(N2C(=O)c3ccc(C(=O)Nc4ccccn4)cc3C2=O)c1	-	-	.	-	-	-	.	.
CCCN1C(=O)c2cc(C(=O)NC3CCCCCC3)ccc2C1O (configuration not stated)	-	-	60	-	-	-	-	-
Cc1cc(C(F)F)n2nc(C(=O)Nc3sc4c(c3C(N)=O)CCC4)nc2n1	-	-	61.0	-	-	-	55.0	-	Scp-1 Tm shift=-
COc1ccc(OC)c(C(=O)Nc2ccc3[nH]ccc3c2)c1	-	-	-	-	-	-	.	.
CCCn1c2c(c(=N)c3c1CCC3)CCCC2	-	-	74	-	-	-	-	-
COc1ccc2nc(Nc3nc(CSc4nnnn4-c4ccccc4)cc(=O)[nH]3)nc(C)c2c1	-	-	82.6	-	-	-	-	-
CCOC(=O)c1c(NC(=O)C2C3C=CC(C3)C2(C)C(=O)O)sc2c1CCCC2 (configuration not stated)	-	-	53	-	-	-	56	-	Scp-1 Tm shift=-
CCOC(=O)C1=C(C)NC(=O)NC1c1ccc(Br)o1 (configuration not stated)	-	-	52.2	-	-	-	-	-
CC(C)c1ccc(NC(=O)C2CSC3(C)CCC(=O)N23)cc1 (configuration not stated)	-	-	-	-	-	-	.	.
CC1(C)CC(NCCN2CCN(C3=CC(=C(C#N)C#N)CC(C)(C)C3)CC2)=CC(=C(C#N)C#N)C1	-	-	-	-	-	-	.	.
CC(C)(C)c1ccc(C(=O)NCC(=O)N/N=C/c2cccnc2)cc1	-	-	-	-	-	-	.	.
CC1(C)CC2CC(C)(CN2C(=O)COC(=O)c2cncc(Br)c2)C1 (configuration not stated)	-	-	-	-	-	-	.	.
O=C(O)CCCCCn1c(O)c(C=C2N=c3ccccc3=N2)sc1=S	-	-	74	-	-	-	91	-	Scp-1 Tm shift=10
CCCc1nn2c(=O)cc(CSCC(=O)Nc3ccccc3OC)nc2s1	-	-	-	-	-	-	.	.
N#Cc1ccsc1NC(=O)COC(=O)C1=NNC(=O)CC1	38	-	71	-	62	-	49	-	Scp-1 Tm shift=-
O=C(O)C1C2C=CC(C2)C1C(=O)Nc1ccccc1Br (configuration not stated)	-	44	69	-	-	-	58	-	Scp-1 Tm shift=-
Cc1cc(NC(=O)C(C)SCC(=O)NCc2ccc(F)cc2)no1 (configuration not stated)	-	-	-	-	-	-	.	.
COc1ccccc1CNC(=O)c1cnccn1	-	-	56	-	-	-	57	-	Scp-1 Tm shift=-
SMILES	SUMO1 PPI mod	STEP inh	Scp-1 inhibitor	DNMT1 inh	LMPTP inh	Rpn11 block	Scp1 confirm	Scp-1 MG ctr	others
N#Cc1ccc(C(=O)OCC(=O)N2CCCC2)cc1	-	-	-	-	-	-	.	.
CC(=O)OCC1=C(C(=O)OC(C)(C)C)N2C(=O)[C@@H](NC(=O)Cc3ccccc3)[C@H]2SC1	-	-	91	-	-	-	70	-	Scp-1 Tm shift=8.8
O=C(NC(=S)Nc1nc2ccc(F)cc2s1)c1ccco1	-	-	-	-	-	-	.	.
Cc1onc(-c2ccccc2)c1C(=O)Nc1nnc(-c2ccncc2)s1	-	-	-	-	-	-	.	.
O=C(CSc1nc(-c2ccccc2)nc2ccc(F)cc12)Nc1cccc(C(=O)O)c1	-	-	67	-	63	-	60	-	Scp-1 Tm shift=-
O=C(NCCc1c[nH]c2ccccc12)c1cc(Cl)c2c(c1)OCO2	-	-	52	-	-	-	-	-
CC(=O)c1sc(NC(=O)c2ccc(Cl)cc2)nc1C	-	-	-	-	-	-	.	.
CCn1c(SCC(=O)Nc2ccc(C)cc2)nnc1-c1ccccn1	-	-	-	-	-	-	.	.
O=C1c2nc3cc(-c4ccco4)[nH]n3c(=O)c2CN1C1CCCCC1	-	-	-	-	-	-	.	.
COc1cc(CC(=O)N2CCN(C(=O)C3CCCO3)CC2)cc(OC)c1OC (configuration not stated)	-	-	-	-	-	-	.	.
Cc1cc(C)cc(OCCn2nnc3ccccc32)c1	-	-	61.5	-	-	-	-	-
CC1=NN(c2cccc([N+](=O)[O-])c2)C(=O)C1	-	-	-	-	-	-	.	.
Cc1ccc(N2CC(C(=O)Nc3nnc(SCCC4OCCO4)s3)CC2=O)cc1 (configuration not stated)	-	-	-	-	-	-	-	-
CNc1ccc(Br)cc(C(=O)/C=C/c2cccc(Cl)c2Cl)c1=O	-	-	-	-	-	-	.	.
O=C(c1ccc2c(c1)OCO2)C1CCCN(Cc2c(F)ccc(F)c2F)C1 (configuration not stated)	-	-	-	-	-	-	.	.
CCOc1ccc2ccccc2c1C1NC(=O)NC(C)=C1C(=O)OCCOC (configuration not stated)	-	-	-	-	-	-	.	.
COc1cccc(NS(=O)(=O)c2cc3c(cc2C)N(C(C)=O)CCO3)c1	-	-	87	-	-	-	-	-
Cc1nc2ccccc2c2oc(C(=O)N3CCN(C(=O)c4ccco4)CC3)cc12	-	-	-	-	-	-	.	.
